Data set [1] relates to K562. In words: Growth inhibition of human K562 cells at 1 uM after 24 hrs by MTT assay relative to control. The data set is classed as functional. Conditions: K562, 24 h, read-out: GI. A digest of the protocol:
(§1)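 Exponentially growing cells in RPMI-1640 with 10% heat-inactivated FBS, 37 °C, 5% CO2. Treated 24 h at the single stated concentration. MTT (5 mg/mL in PBS) added for 2 h at 37 °C, then DMSO. Percent proliferation inhibition was calculated versus control. Independent experiments in duplicate, values averaged from two determinations.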

Data set [2] concerns K562. In words: Cytotoxicity against human K562 cells after 24 hrs by MTT assay. It counts as functional, cell-based. The following applies: K562, 24 h. A digest of the protocol:
(§2)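 Cells from NCCS Pune, grown in RPMI-1640 with 10% heat-inactivated FBS, penicillin/streptomycin and glutamine at 37 °C, 5% CO2. Cells were washed with PBS and exposed for 24 h, first at 1, 10 and 100, then at 2–64. MTT (5 mg/mL in PBS) added for 2 h, then DMSO. IC50 read graphically from concentration vs % inhibition plot. Each point is the average of two determinations.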

For data set [3], the system named is COLO 205. As to the kind of experiment: Growth inhibition of human COLO205 cells at 10 uM after 24 hrs by MTT assay relative to control. The following applies: COLO 205, 24 h, read-out: GI. The data set is classed as functional. In outline: as §1
For orientation: Tetrazolium dyes change colour on reduction, which living cells bring about.

A short description of data set [4]: Growth inhibition of human HEK293 cells at 1 uM after 24 hrs by MTT assay relative to control. It counts as cell-based. The following applies: read-out: GI. A digest of the protocol:
as §1

The test system of data set [5] is COLO 205. As to the kind of experiment: Growth inhibition of human COLO205 cells at 1 uM after 24 hrs by MTT assay relative to control. The following applies: COLO 205, 24 h, read-out: GI. The data set is classed as functional. A digest of the protocol:
as §1

In data set [6] the test system is COLO 205. In words: Cytotoxicity against human COLO205 cells after 24 hrs by MTT assay. The data set is classed as functional, cell-based. Conditions: COLO 205, 24 h. A digest of the protocol: as §2
Data set [7] in a line: Growth inhibition of human HEK293 cells at 10 uM after 24 hrs by MTT assay relative to control. The following applies: read-out: GI. It counts as cell-based. A digest of the protocol:
as §1

The subject of data set [8] is K562. In words: Growth inhibition of human K562 cells at 10 uM after 24 hrs by MTT assay relative to control. It counts as functional. The following applies: K562, 24 h, read-out: GI. In outline:
as §1

The nature of data set [9]: Lipophilicity, log P of the compound. It counts as physicochemical. Conditions: octanol/water.

Results on ten compounds are retold here after ChEMBL document CHEMBL1926522, “PEG-SO(3)H catalyzed synthesis and cytotoxicity of α-aminophosphonates” (Eur J Med Chem, 2012).

Take `CCOP(=O)(OCC)C(Nc1ccccc1)c1ccc(-c2ccncc2)cc1` (configuration not stated): the inhibition of growth at 1 µM worked out at 0% in the data set with K562 [1] and 18.1% with COLO 205 [5]. Besides, the IC50 was above 100 µM with K562 [2] and 18 µM in the data set with COLO 205 [6]. Also, the inhibition of growth at 10 µM in the data set with COLO 205 [3] stood at 31%; with K562 [8], 0%. In addition, the inhibition at 24 h, 1 µM in data set [4] came out at 0%. Further, the inhibition at 24 h, 10 µM in data set [7] stood at 0%.

On to `CCOP(=O)(OCC)C(Nc1ccc(F)c(Cl)c1)c1ccc(-c2ccncc2)cc1` (configuration not stated), for which the inhibition of growth at 1 µM in the data set with K562 [1] was determined as 26%; with COLO 205 [5], 44.5%. The IC50 in the data set with K562 [2] came to 22 µM; in the data set on COLO 205 [6], 10 µM. In addition, the values for the inhibition of growth at 10 µM with COLO 205 [3] and in the data set on K562 [8] were 47% and 26.2%, respectively. The inhibition at 24 h, 1 µM in [4] was 0.2%. Also, in data set [7], the inhibition at 24 h, 10 µM amounted to 1.2%.

On to `CCOP(=O)(OCC)C(Nc1cccc(Br)c1)c1ccc(-c2ccncc2)cc1` (configuration not stated), for which the inhibition of growth at 1 µM in the data set on K562 [1] stood at 41.7%; in the data set with COLO 205 [5] it was 31.3%. Also, the IC50 in the data set with K562 [2] came to 10 µM; with COLO 205 [6], 5 µM. The inhibition of growth at 10 µM is 71.6% in the data set on COLO 205 [3] and 53.8% with K562 [8]. In [4], the inhibition at 24 h, 1 µM was 1%. In [9], this compound yielded a logP of 5.72. In [7], the inhibition at 24 h, 10 µM was found to be 2.3%.

Turning to `CCOP(=O)(OCC)C(Nc1ccc(Cl)c([N+](=O)[O-])c1)c1ccc(-c2ccncc2)cc1` (configuration not stated), the values for the inhibition of growth at 1 µM with K562 [1] and with COLO 205 [5] were 14.3% and 35%, respectively. For the same compound, the IC50 in the data set on K562 [2] came out at 19 µM; with COLO 205 [6], 12 µM. For the same compound, the values for the inhibition of growth at 10 µM in the data set with COLO 205 [3] and in the data set with K562 [8] were 45.1% and 24.9%, respectively. In addition, the inhibition at 24 h, 1 µM in data set [4] worked out at 1.2%. In data set [7], the inhibition at 24 h, 10 µM was 3.4%.

As for `CCOP(=O)(OCC)C(Nc1cccc([N+](=O)[O-])c1)c1ccc(-c2ccncc2)cc1` (configuration not stated), the inhibition of growth at 1 µM in the data set with K562 [1] amounted to 0%; in the data set with COLO 205 [5] it was 39.5%. The figures for the IC50 in the data set with K562 [2] and with COLO 205 [6] were 20 µM and 14 µM, respectively. In addition, the inhibition of growth at 10 µM in the data set with COLO 205 [3] was 41.1%; with K562 [8] it was 25.8%. Besides, in [4], the inhibition at 24 h, 1 µM was 0%. Further, the inhibition at 24 h, 10 µM in [7] came to 1.2%.

With `CCOP(=O)(OCC)C(Nc1ccncc1)c1ccc(-c2ccncc2)cc1` (configuration not stated), the inhibition of growth at 1 µM with K562 [1] turned out to be 0%; in the data set on COLO 205 [5] it was 14%. In addition, the IC50 in the data set with K562 [2] stood at 32 µM; with COLO 205 [6] it was 10 µM. For the same compound, the results for the inhibition of growth at 10 µM in the data set on COLO 205 [3] and with K562 [8] were 53.4% and 15.7%, respectively. The inhibition at 24 h, 1 µM in data set [4] is 0.5%. Moreover, the inhibition at 24 h, 10 µM in [7] was determined as 1.9%.

Consider `CCOP(=O)(OCC)C(NCc1cccnc1)c1ccc(-c2ccncc2)cc1` (configuration not stated), for which the inhibition of growth at 1 µM in the data set on K562 [1] is 26%; with COLO 205 [5], 27.6%. Further, the IC50 amounted to 10 µM in the data set with K562 [2] and 8 µM in the data set on COLO 205 [6]. Also, the inhibition of growth at 10 µM turned out to be 60.1% in the data set with COLO 205 [3] and 48.4% with K562 [8]. The inhibition at 24 h, 1 µM in data set [4] is 3.1%. Also, the lipophilicity (logP) in data set [9] came to 4.55. In addition, in data set [7], the inhibition at 24 h, 10 µM was 3.6%.

As to `CCOP(=O)(OCC)C(Nc1nccs1)c1ccc(-c2ccncc2)cc1` (configuration not stated), the results for the inhibition of growth at 1 µM with K562 [1] and in the data set with COLO 205 [5] were 0% and 37.1%, respectively. In addition, the IC50 with K562 [2] came to 24 µM; with COLO 205 [6], 10 µM. The inhibition of growth at 10 µM in the data set on COLO 205 [3] turned out to be 47.9%; in the data set on K562 [8], 24%. Further, the inhibition at 24 h, 1 µM in data set [4] was determined as 1%. Also, the inhibition at 24 h, 10 µM in data set [7] was 2.5%.

With `CCOP(=O)(OCC)C(Nc1nc2ccccc2s1)c1ccc(-c2ccncc2)cc1` (configuration not stated), the inhibition of growth at 1 µM in the data set on K562 [1] amounted to 0%; in the data set with COLO 205 [5], 36.6%. Further, the IC50 in the data set on K562 [2] is 35 µM; in the data set on COLO 205 [6], 15 µM. Also, the results for the inhibition of growth at 10 µM with COLO 205 [3] and in the data set with K562 [8] were 41% and 15.7%, respectively. For the same compound, the inhibition at 24 h, 1 µM in data set [4] was determined as 2.5%. Besides, in [7], the inhibition at 24 h, 10 µM turned out to be 2.5%.

For the compound `CCOP(=O)(OCC)C(Nc1nc2ccc([N+](=O)[O-])cc2s1)c1ccc(-c2ccncc2)cc1` (configuration not stated), the values for the inhibition of growth at 1 µM with K562 [1] and with COLO 205 [5] were 0.9% and 34.4%, respectively. In addition, the IC50 in the data set with K562 [2] is 31 µM; in the data set on COLO 205 [6], 10 µM. Besides, the inhibition of growth at 10 µM in the data set on COLO 205 [3] came out at 48.1%; in the data set with K562 [8], 18.9%. For the same compound, the inhibition at 24 h, 1 µM in data set [4] turned out to be 0%. In addition, the inhibition at 24 h, 10 µM in data set [7] is 0.3%.

Usually IC50 stands for the concentration needed to halve the response being measured. Read a high IC50 as weaker potency in that assay. Broadly, the logP is a log measure of how a compound divides between an organic and an aqueous phase. Higher therefore signals a more lipophilic compound.
